ChEMBL document CHEMBL1944567, “Synthesis, biological evaluation, and molecular modeling of chalcone derivatives as potent inhibitors of Mycobacterium tuberculosis protein tyrosine phosphatases (PtpA and PtpB)” (J Med Chem, 2012)

Columns and labels:
[1] = Solubility of the compound; format: physicochemical
[2] = target: T1, Phosphotyrosine-protein phosphatase PTPB (Mycobacterium tuberculosis) (UniProt P96830); assay: Inhibition of Mycobacterium tuberculosis PTP-B using p-nitrophenyl phosphate as substrate at 25 uM measured for 10 mins by spectrofluorimetry
T1 sequence (whole entry): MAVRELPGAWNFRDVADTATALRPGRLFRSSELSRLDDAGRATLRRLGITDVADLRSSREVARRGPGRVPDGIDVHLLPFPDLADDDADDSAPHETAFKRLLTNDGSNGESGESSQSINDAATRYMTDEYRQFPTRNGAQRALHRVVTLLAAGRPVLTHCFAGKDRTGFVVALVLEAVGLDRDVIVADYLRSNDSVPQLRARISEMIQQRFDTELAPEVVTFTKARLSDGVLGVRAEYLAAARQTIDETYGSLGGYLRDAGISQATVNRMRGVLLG
Summary of the method: (§1)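 Single-point screen at 25 μM final compound, added from 1.0 × 10−3 M DMSO stock, with recombinant Mtb PtpA or PtpB (0.4 μg/μL final) in 20 mM imidazole pH 7.0 with 40 mM pNPP. Reaction started by adding enzyme. p-Nitrophenol release read at 410 nm every min for 10 min at 37 °C. Residual activity was taken from the absorbance difference between 6 and 2 min; two experiments, each in triplicate.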

[3] = target: T2, Low molecular weight protein-tyrosine phosphatase A (Mycobacterium tuberculosis) (UniProt P9WIA1); assay: Inhibition of Mycobacterium tuberculosis PTP-A using p-nitrophenyl phosphate as substrate at 25 uM measured for 10 mins by spectrofluorimetry; summary of the method: as §1
T2 sequence (whole entry): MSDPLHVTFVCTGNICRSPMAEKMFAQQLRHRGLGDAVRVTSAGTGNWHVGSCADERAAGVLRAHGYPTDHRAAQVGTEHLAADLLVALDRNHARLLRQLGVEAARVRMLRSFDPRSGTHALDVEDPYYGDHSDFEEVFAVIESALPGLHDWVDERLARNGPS

| SMILES | solubility [1] | inhibition [2] [%] | inhibition [3] [%] |
| --- | --- | --- | --- |
| O=C(/C=C/c1ccc(F)cc1)c1ccc2c(c1)OCO2 | soluble | 0 | 0 |
| O=C(/C=C/c1cccs1)c1ccc2ccccc2c1 | soluble | 0 | 15 |
| O=C(/C=C/c1cccc(Br)c1)c1ccc2c(c1)OCO2 | soluble | 0 | 5 |
| O=C(/C=C/c1ccc(Br)cc1)c1ccc2ccccc2c1 | soluble | 24 | 8 |
| COc1cc(OC)cc(C(=O)/C=C/c2ccc3ccccc3c2)c1 | soluble | 10 | 0 |
| O=C(/C=C/c1ccc2ccccc2c1)c1ccc2c(c1)OCO2 | soluble | 15 | 12 |
| O=C(/C=C/c1ccc(Cl)c(Cl)c1)c1ccc2ccccc2c1 | soluble | 28 | 11 |
| O=C(/C=C/c1c(Cl)cccc1Cl)c1ccc2ccccc2c1 | soluble | 0 | 16 |
| COc1cc(OC)c(C(=O)/C=C/c2ccc3ccccc3c2)cc1OC | soluble | 14 | 22 |
| O=C(/C=C/c1ccc(F)cc1)c1ccc2ccccc2c1 | soluble | 14 | 13 |
| COc1cccc(C(=O)/C=C/c2ccc3ccccc3c2)c1 | soluble | 0 | 0 |
| COc1ccc(OC)c(/C=C/C(=O)c2ccc3ccccc3c2)c1 | soluble | 0 | 22 |
| O=C(/C=C/c1ccc2c(c1)OCO2)c1ccc2c(c1)OCO2 | soluble | 0 | 6 |
| O=C(/C=C/c1ccc(-c2ccccc2[N+](=O)[O-])o1)c1ccc2c(c1)OCO2 | soluble | 10 | 19 |
| O=C(/C=C/c1ccccc1Cl)c1ccc2c(c1)OCO2 | soluble | 0 | 5 |
| COc1cc(/C=C/C(=O)c2ccc(Cl)s2)ccc1OCc1ccccc1 | soluble | 19 | 5 |
| O=C(/C=C/c1c(Cl)cccc1Cl)c1ccc2c(c1)OCO2 | soluble | 0 | 13 |
| COc1cc(/C=C/C(=O)c2ccc3c(c2)OCO3)ccc1O | soluble | 0 | 0 |
| COc1ccc2nc(Cl)c(/C=C/C(=O)c3ccc4ccccc4c3)cc2c1 | soluble | 17 | 22 |
| COc1cc(OC)c(C(=O)/C=C/c2ccc3c(c2)OCO3)c(OC)c1 | soluble | 15 | 0 |
| O=C(/C=C/c1ccccc1F)c1ccc2c(c1)OCO2 | soluble | 0 | 9 |

| SMILES | solubility [1] | inhibition [2] [%] | inhibition [3] [%] |
| --- | --- | --- | --- |
| Cc1ccc(/C=C/C(=O)c2ccc3ccccc3c2)cc1 | soluble | 28 | 8 |
| O=C1COc2ccc(C(=O)/C=C/c3ccc4ccccc4c3)cc2N1 | soluble | 24 | 0 |
| O=C(/C=C/c1cc2ccccc2nc1Cl)c1ccc2c(c1)OCO2 | soluble | 0 | 19 |
| COc1cccc(/C=C/C(=O)c2ccc3ccccc3c2)c1 | soluble | 0 | 10 |
| COc1ccc(/C=C/C(=O)c2ccc3c(c2)OCO3)cc1 | soluble | 11 | 17 |
| O=C(/C=C/c1cccc(Cl)c1)c1ccc2c(c1)OCO2 | soluble | 0 | 23 |
| CCCCOc1ccc(/C=C/C(=O)c2ccc3c(c2)OCO3)cc1 | soluble | 0 | 11 |
| COc1cccc(OC)c1/C=C/C(=O)c1ccc2c(c1)OCO2 | soluble | 0 | 4 |
| O=C(/C=C/c1ccc2ccccc2c1)c1ccc(Cl)c(Cl)c1 | soluble | 18 | 9 |
| O=C(/C=C/c1ccccc1F)c1ccc2ccccc2c1 | soluble | 0 | 23 |
| O=C(/C=C/c1cccc([N+](=O)[O-])c1)c1ccc2ccccc2c1 | soluble | 7 | 12 |
| COc1ccc(OC)c(C(=O)/C=C/c2ccc(OCc3ccccc3)c(OC)c2)c1 | soluble | 16 | 12 |
| O=C(/C=C/c1ccccc1)c1ccc2c(c1)OCO2 | soluble | 0 | 0 |
| COc1cc(/C=C/C(=O)c2ccc3c(c2)OCO3)cc(OC)c1OC | soluble | 0 | 5 |
| COc1cc(/C=C/C(=O)c2ccc3c(c2)OCO3)ccc1OCc1ccccc1 | soluble | 0 | 12 |
| O=C(/C=C/c1ccc(Cl)c(C(F)(F)F)c1)c1ccc2ccccc2c1 | soluble | 0 | 13 |
| COc1cc(OC)c(/C=C/C(=O)c2ccc3c(c2)OCO3)c(OC)c1 | soluble | 0 | 5 |
| O=C(/C=C/c1ccc(Cl)cc1)c1ccc2ccccc2c1 | soluble | 27 | 13 |
| COc1ccc(/C=C/C(=O)c2ccc3c(c2)OCO3)cc1OC | soluble | 0 | 19 |
| COc1cc(/C=C/C(=O)c2ccc3ccccc3c2)ccc1OCc1ccccc1 | soluble | 0 | 5 |
| O=C(/C=C/c1cccc(Cl)c1)c1ccc2ccccc2c1 | soluble | 0 | 7 |

| SMILES | solubility [1] | inhibition [2] [%] | inhibition [3] [%] |
| --- | --- | --- | --- |
| O=C(/C=C/c1cccc(Br)c1)c1ccc2ccccc2c1 | soluble | 20 | 0 |
| COc1cccc(/C=C/C(=O)c2ccc3c(c2)OCO3)c1 | soluble | 0 | 10 |
| O=C(/C=C/c1cc(Cl)cc(Cl)c1)c1ccc2ccccc2c1 | soluble | 29 | 19 |
| O=C(/C=C/c1cccc(C(F)(F)F)c1)c1ccc2ccccc2c1 | soluble | 0 | 24 |
| O=C(/C=C/c1cccc2ccccc12)c1ccc2c(c1)OCO2 | soluble | 0 | 8 |
| O=C(/C=C/c1ccc(C(F)(F)F)cc1)c1ccc2c(c1)OCO2 | soluble | 0 | 7 |
| Cc1ccc(/C=C/C(=O)c2ccc3c(c2)OCO3)cc1 | soluble | 0 | 14 |
| CN(C)c1ccc(/C=C/C(=O)c2ccc3c(c2)OCO3)cc1 | soluble | 0 | 10 |
| N#Cc1ccc(/C=C/C(=O)c2ccc3c(c2)OCO3)cc1 | soluble | 0 | 4 |
| O=C(/C=C/c1cccc([N+](=O)[O-])c1)c1ccc2c(c1)OCO2 | soluble | 22 | 23 |
| O=C(/C=C/c1ccc2c(c1)OCO2)c1ccc2ccccc2c1 | soluble | 0 | 13 |
| N#Cc1ccc(/C=C/C(=O)c2ccc3ccccc3c2)cc1 | soluble | 20 | 21 |
| O=C(/C=C/c1cccs1)c1ccc2c(c1)OCO2 | soluble | 0 | 7 |
| O=C(/C=C/c1cc(Cl)cc(Cl)c1)c1ccc2c(c1)OCO2 | soluble | 0 | 14 |
| COc1ccc(OC)c(/C=C/C(=O)c2ccc3c(c2)OCO3)c1 | soluble | 0 | 10 |
| O=C(/C=C/c1ccc(-c2ccccc2[N+](=O)[O-])o1)c1ccc2ccccc2c1 | soluble | 7 | 9 |
| O=C(/C=C/c1ccc2ccccc2c1)c1cc(Cl)ccc1Cl | soluble | 20 | 0 |
| O=C(/C=C/c1ccccc1Cl)c1ccc2ccccc2c1 | soluble | 13 | 0 |
| COc1cc(OC)c(OC)cc1/C=C/C(=O)c1ccc2ccccc2c1 | soluble | 0 | 7 |
| O=C(/C=C/c1ccccc1)c1ccc2ccccc2c1 | soluble | 16 | 4 |
